Experimental data from ChEMBL document CHEMBL1126811, “Fluorinated and iodinated dopamine agents: D2 imaging agents for PET and SPECT” (J Med Chem, 1993).

Experiments:
[1] = species on record: Rattus norvegicus; assay: Dissociation constant was determined; format: ADME, organism-based
Outline: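 Rat striatal membrane homogenate (40–60 μg protein) incubated with 125I-labeled ligand ± competitors in 0.2 mL assay buffer, 15 min at 37 °C with stirring. Filtered on protamine-pretreated (0.2%) GF/B filters, washed with cold 50 mM Tris-HCl pH 7.4, gamma-counted. Nonspecific binding defined with 10 μM (+)-butaclamol. Scatchard and competition data fitted by iterative nonlinear least squares.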

[2] = test system: Rattus norvegicus; assay: Biodistribution of radioligand [125I]FIDA1 in heart of rat after 60 minutes after an intravenous injection is given (average of 3 rats); format: ADME, organism-based; details: in vivo, 1 h
Outline: (§1)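 Male Sprague–Dawley rats (225–300 g) were given 0.2 mL saline containing the radioiodinated ligand (8–10 μCi) into the femoral vein under ether anesthesia. They were killed at set times by cardiac excision. Organs were weighed and γ-counted against diluted aliquots of the injected dose and expressed as % dose/organ. Blood and muscle were taken as 7% and 40% of body weight. Three rats were used per point.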

[3] = test system: Rattus norvegicus; assay: Biodistribution of radioligand [125I]FIDA1 in liver of rat after 120 minutes after an intravenous injection is given (average of 3 rats); format: ADME, organism-based; details: in vivo, 2 h; outline: as §1
[4] = test system: Rattus norvegicus; assay: Biodistribution of radioligand [125I]FIDA1 in brain of rat after 2 minutes after an intravenous injection is given (average of 3 rats); format: ADME, organism-based; details: in vivo; outline: as §1
[5] = test system: Rattus norvegicus; assay: Biodistribution of radioligand [125I]-FIDA1 in heart of rat after 120 minutes after an intravenous injection is given (average of 3 rats); format: ADME, organism-based; details: in vivo, 2 h; outline: as §1
[6] = test system: Rattus norvegicus; assay: Uptake of radioligand [125I]-FIDA1 by cortex in rat after 120 minutes after an intravenous injection is given (average of 3 rats); format: ADME, organism-based; details: in vivo, 2 h
Outline: (§2)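 Male Sprague–Dawley rats (225–300 g) under ether anesthesia received radioiodinated tracer (8–10 μCi in 0.2 mL saline) into the femoral vein. They were killed by cardiac excision at set times. Cortex, striatum, hippocampus and cerebellum were dissected, weighed and gamma-counted. Results are % dose/gram against diluted injected dose.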

[7] = test system: Rattus norvegicus; assay: Biodistribution of radioligand [125I]FIDA1 in skin of rat after 60 minutes after an intravenous injection is given (average of 3 rats); format: ADME, organism-based, Zone of skin; details: in vivo, 1 h; outline: as §1
[8] = test system: Rattus norvegicus; assay: Biodistribution of radioligand [125I]FIDA1 in heart of rat after 2 minutes after an intravenous injection is given (average of 3 rats); format: ADME, organism-based; details: in vivo; outline: as §1
[9] = test system: Rattus norvegicus; assay: Biodistribution of radioligand [125I]-FIDA1 in kidney of rat after 2 minutes after an intravenous injection is given (average of 3 rats); format: ADME, organism-based; details: in vivo; outline: as §1
[10] = test system: Rattus norvegicus; assay: Uptake of radioligand [125I]FIDA1 by cortex in rat after 2 minutes after an intravenous injection is given (average of 3 rats); format: ADME, organism-based; details: in vivo; outline: as §2
[11] = test system: Rattus norvegicus; assay: Biodistribution of radioligand [125I]FIDA1 in spleen of rat after 60 minutes after an intravenous injection is given (average of 3 rats); format: ADME, organism-based; details: in vivo, 1 h; outline: as §1
[12] = test system: Rattus norvegicus; assay: Uptake of radioligand [125I]FIDA1 by striatum in rat after 120 minutes after an intravenous injection is given (average of 3 rats); format: ADME, organism-based; details: in vivo, 2 h; outline: as §2
[13] = test system: Rattus norvegicus; assay: Uptake of radioligand [125I]FIDA1 by striatum in rat after 60 minutes after an intravenous injection is given (average of 3 rats); format: ADME, organism-based; details: in vivo, 1 h; outline: as §2
[14] = test system: Rattus norvegicus; assay: Biodistribution of radioligand [125I]FIDA1 in brain of rat after 60 minutes after an intravenous injection is given (average of 3 rats); format: ADME, organism-based; details: in vivo, 1 h; outline: as §1
[15] = test system: Rattus norvegicus; assay: Biodistribution of radioligand [125I]FIDA1 in blood of rat after 2 minutes after an intravenous injection is given (average of 3 rats); format: ADME, organism-based; details: in vivo; outline: as §1
[16] = test system: Rattus norvegicus; assay: Uptake of radioligand [125I]FIDA1 by striatum in rat after 2 minutes after an intravenous injection is given (average of 3 rats); format: ADME, organism-based; details: in vivo; outline: as §2
[17] = test system: Rattus norvegicus; assay: Biodistribution of radioligand [125I]FIDA1 in blood of rat after 60 minutes after an intravenous injection is given (average of 3 rats); format: ADME, organism-based; details: in vivo, 1 h; outline: as §1
[18] = test system: Rattus norvegicus; assay: Uptake of radioligand [125I]FIDA1 by cerebellum in rat after 2 minutes after an intravenous injection is given (average of 3 rats); format: ADME, organism-based; details: in vivo; outline: as §2
[19] = test system: Rattus norvegicus; assay: Biodistribution of radioligand [125I]FIDA1 in brain of rat after 120 minutes after an intravenous injection is given (average of 3 rats); format: ADME, organism-based; details: in vivo, 2 h; outline: as §1
[20] = test system: Rattus norvegicus; assay: Biodistribution of radioligand [125I]FIDA1 in thyroid of rat after 120 minutes after an intravenous injection is given (average of 3 rats); format: ADME, organism-based, Thyroid gland; details: in vivo, 2 h; outline: as §1
[21] = test system: Rattus norvegicus; assay: Biodistribution of radioligand [125I]FIDA1 in kidney of rat after 30 minutes after an intravenous injection is given (average of 3 rats); format: ADME, organism-based; details: in vivo, 0.5 h; outline: as §1
[22] = test system: Rattus norvegicus; assay: Biodistribution of radioligand [125I]FIDA1 in muscle of rat after 2 minutes after an intravenous injection is given (average of 3 rats); format: ADME, organism-based, Muscle tissue; details: in vivo; outline: as §1
[23] = test system: Rattus norvegicus; assay: Uptake of radioligand [125I]FIDA1 by cerebellum in rat after 120 minutes after an intravenous injection is given (average of 3 rats); format: ADME, organism-based; details: in vivo, 2 h; outline: as §2
[24] = test system: Rattus norvegicus; assay: Biodistribution of radioligand [125I]FIDA1 in skin of rat after 2 minutes after an intravenous injection is given (average of 3 rats); format: ADME, organism-based, Zone of skin; details: in vivo; outline: as §1
[25] = test system: Rattus norvegicus; assay: Biodistribution of radioligand [125I]FIDA1 in skin of rat after 120 minutes after an intravenous injection is given (average of 3 rats); format: ADME, organism-based, Zone of skin; details: in vivo, 2 h; outline: as §1
[26] = test system: Rattus norvegicus; assay: Biodistribution of radioligand [125I]FIDA1 in lung of rat after 2 minutes after an intravenous injection is given (average of 3 rats); format: ADME, organism-based; details: in vivo; outline: as §1
[27] = test system: Rattus norvegicus; assay: Biodistribution of radioligand [125I]-FIDA1 in liver of rat after 2 minutes after an intravenous injection is given (average of 3 rats); format: ADME, organism-based; details: in vivo; outline: as §1
[28] = test system: Rattus norvegicus; assay: Biodistribution of radioligand [125I]FIDA1 in kidney of rat after 60 minutes after an intravenous injection is given (average of 3 rats); format: ADME, organism-based; details: in vivo, 1 h; outline: as §1
[29] = test system: Rattus norvegicus; assay: Biodistribution of radioligand [125I]FIDA1 in blood of rat after 30 minutes after an intravenous injection is given (average of 3 rats); format: ADME, organism-based; details: in vivo, 0.5 h; outline: as §1
[30] = test system: Rattus norvegicus; assay: Biodistribution of radioligand [125I]FIDA1 in thyroid of rat after 60 minutes after an intravenous injection is given (average of 3 rats); format: ADME, organism-based, Thyroid gland; details: in vivo, 1 h; outline: as §1
[31] = test system: Rattus norvegicus; assay: Uptake of radioligand [125I]FIDA1 by cerebellum in rat after 60 minutes after an intravenous injection is given (average of 3 rats); format: ADME, organism-based; details: in vivo, 1 h; outline: as §2
[32] = test system: Rattus norvegicus; assay: Biodistribution of radioligand [125I]FIDA1 in liver of rat after 60 minutes after an intravenous injection is given (average of 3 rats); format: ADME, organism-based; details: in vivo, 1 h; outline: as §1
[33] = test system: Rattus norvegicus; assay: Biodistribution of radioligand [125I]FIDA1 in spleen of rat after 2 minutes after an intravenous injection is given (average of 3 rats); format: ADME, organism-based; details: in vivo; outline: as §1
[34] = test system: Rattus norvegicus; assay: Biodistribution of radioligand [125I]FIDA1 in muscle of rat after 60 minutes after an intravenous injection is given (average of 3 rats); format: ADME, organism-based, Muscle tissue; details: in vivo, 1 h; outline: as §1
[35] = test system: Rattus norvegicus; assay: Biodistribution of radioligand [125I]FIDA1 in lung of rat after 120 minutes after an intravenous injection is given (average of 3 rats); format: ADME, organism-based; details: in vivo, 2 h; outline: as §1
[36] = test system: Rattus norvegicus; assay: Biodistribution of radioligand [125I]FIDA1 in spleen of rat after 120 minutes after an intravenous injection is given (average of 3 rats); format: ADME, organism-based; details: in vivo, 2 h; outline: as §1
[37] = test system: Rattus norvegicus; assay: Biodistribution of radioligand [125I]FIDA1 in lung of rat after 60 minutes after an intravenous injection is given (average of 3 rats); format: ADME, organism-based; details: in vivo, 1 h; outline: as §1

Compound | Kd [1] [nM] | Dose/organ [2] [%] | Dose/organ [3] [%] | Dose/organ [4] [%] | Dose/organ [5] [%] | Dose/g [6] [%] | Dose/organ [7] [%] | Dose/organ [8] [%] | Dose/organ [9] [%] | Dose/g [10] [%] | Dose/organ [11] [%] | Dose/g [12] [%] | Dose/g [13] [%] | Dose/organ [14] [%] | Dose/organ [15] [%] | Dose/g [16] [%] | Dose/organ [17] [%] | Dose/g [18] [%] | Dose/organ [19] [%] | Dose/organ [20] [%] | other results
COc1cc(I)cc(C(=O)NC[C@@H]2CCCN2Cc2ccc(F)cc2)c1OC | 0.02 | 0.06 | 5.71 | 0.98 | 0.03 | 0.01 | 8.56 | 1.38 | 6.77 | 0.63 | 0.14 | 0.23 | 0.37 | 0.1 | 2.08 | 0.59 | 0.64 | 0.49 | 0.05 | 0.03 | Dose/organ [21]: 2.96%; Dose/organ [22]: 11.14%; Dose/g [23]: 0.01%; Dose/organ [24]: 6.08%; Dose/organ [25]: 5.75%; Dose/organ [26]: 7.82%; Dose/organ [27]: 19.41%; Dose/organ [28]: 1.38%; Dose/organ [29]: 0.87%; Dose/organ [30]: 0.03%; Dose/g [31]: 0.03%; Dose/organ [32]: 10.44%; Dose/organ [33]: 1.19%; Dose/organ [34]: 4.21%; Dose/organ [35]: 0.15%; Dose/organ [36]: 0.05%; Dose/organ [37]: 0.32%
CCN1CCC[C@H]1CNC(=O)c1cc(I)cc(OC)c1OCCF | 0.13 | 0.03 | 2.24 | 0.41 | 0.01 | 0.0014 | 1.76 | 0.81 | 6.18 | 0.25 | 0.05 | 0.095 | 0.175 | 0.05 | 3.76 | 0.3 | 0.78 | 0.16 | 0.02 | 0.03 | Dose/organ [21]: 1.42%; Dose/organ [22]: 11.83%; Dose/g [23]: 0.0016%; Dose/organ [24]: 8.19%; Dose/organ [25]: 0.75%; Dose/organ [26]: 6.53%; Dose/organ [27]: 20.46%; Dose/organ [28]: 0.39%; Dose/organ [29]: 1.91%; Dose/organ [30]: 0.04%; Dose/g [31]: 0.006%; Dose/organ [32]: 7.08%; Dose/organ [33]: 0.7%; Dose/organ [34]: 1.96%; Dose/organ [35]: 0.04%; Dose/organ [36]: 0.01%; Dose/organ [37]: 0.14%
